Measured values: ChEMBL document CHEMBL5724801, “EUbOPEN Chemogenomics Library - Multiplex” (2024)
“And” between values parts separate entries of the source, which are not always exact repeats. Equal values may be shown once.

Tested on: U2OS
Assay: Multiplex assay against U2OS
Type: toxicity, cell-based
Conditions: human
Outline: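 Live cells carried four stains from seeding: Hoechst33342, BioTracker Green Microtubule Cytoskeleton Dye, MitoTracker Red and Annexin V Alexa Fluor 680. They were imaged on a CQ1 microscope at 37°C and 5% CO2 after compound addition. Using CellPathfinder machine-learning gating, cells were split into Hoechst high-intensity objects or normal cells, normal cells into healthy, pyknosed or fragmented nuclei, and pyknosed cells into mitotic or apoptotic; tubulin, mitochondrial-mass and membrane-permeability phenotypes are per cents of healthy-nucleus cells.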

[1] = 12 h, 1 µM, compound concentration 1 uM
[2] = 12 h, 10 µM, compound concentration 10 uM
[3] = 24 h, 1 µM, compound concentration 1 uM
[4] = 24 h, 10 µM, compound concentration 10 uM
[5] = 48 h, 1 µM, compound concentration 1 uM
[6] = 48 h, 10 µM, compound concentration 10 uM

## CCCCC[C@H](O)/C=C/[C@H]1[C@H](O)CC(=O)[C@@H]1CCCCCCC(=O)O [ALPROSTADIL]
[1]
  Population Apoptotic (%): 100% and 77%
  Population Fragmented Nuclei (%): 31% and 11%
  Population Healthy Nuclei (%): 62% and 81%
  Population Hoechst High Intensity Objects (%): 1% and 0%
  Population Membrane Permeable-Phenotype (%): 4% and 9%
  Population Mitochondria Different-Phenotype (%): 2% and 5%
  Population Mitotic Cells (%): 0% and 22%
  Population Normal (%): 98% and 100%
  Population Pyknosed Nuclei (%): 6%
  Population Tubulin-Different-Phenotype (%): 2% and 6%
  Total Cell Count: 219 and 132
[2]
  Population Apoptotic (%): 71% and 77%
  Population Fragmented Nuclei (%): 23% and 15%
  Population Healthy Nuclei (%): 69% and 75%
  Population Hoechst High Intensity Objects (%): 1% and 2%
  Population Membrane Permeable-Phenotype (%): 1% and 5%
  Population Mitochondria Different-Phenotype (%): 0% and 3%
  Population Mitotic Cells (%): 28% and 22%
  Population Normal (%): 98% and 97%
  Population Pyknosed Nuclei (%): 6% and 8%
  Population Tubulin-Different-Phenotype (%): 0% and 5%
  Total Cell Count: 222 and 104
[3]
  Population Apoptotic (%): 91% and 87%
  Population Fragmented Nuclei (%): 25% and 14%
  Population Healthy Nuclei (%): 65% and 75%
  Population Hoechst High Intensity Objects (%): 1% and 0%
  Population Membrane Permeable-Phenotype (%): 5% and 8%
  Population Mitochondria Different-Phenotype (%): 2% and 4%
  Population Mitotic Cells (%): 8% and 12%
  Population Normal (%): 98% and 99%
  Population Pyknosed Nuclei (%): 9%
  Population Tubulin-Different-Phenotype (%): 3%
  Total Cell Count: 263 and 166
[4]
  Population Apoptotic (%): 94% and 100%
  Population Fragmented Nuclei (%): 19% and 12%
  Population Healthy Nuclei (%): 74% and 76%
  Population Hoechst High Intensity Objects (%): 1% and 0%
  Population Membrane Permeable-Phenotype (%): 5% and 4%
  Population Mitochondria Different-Phenotype (%): 0% and 2%
  Population Mitotic Cells (%): 5% and 0%
  Population Normal (%): 98% and 99%
  Population Pyknosed Nuclei (%): 6% and 10%
  Population Tubulin-Different-Phenotype (%): 3% and 1%
  Total Cell Count: 271 and 131
[5]
  Population Apoptotic (%): 87% and 95%
  Population Fragmented Nuclei (%): 22% and 18%
  Population Healthy Nuclei (%): 68% and 71%
  Population Hoechst High Intensity Objects (%): 2% and 3%
  Population Membrane Permeable-Phenotype (%): 4% and 6%
  Population Mitochondria Different-Phenotype (%): 2% and 5%
  Population Mitotic Cells (%): 12% and 4%
  Population Normal (%): 97% and 96%
  Population Pyknosed Nuclei (%): 9%
  Population Tubulin-Different-Phenotype (%): 2% and 6%
  Total Cell Count: 367 and 236
[6]
  Population Apoptotic (%): 88% and 100%
  Population Fragmented Nuclei (%): 13% and 11%
  Population Healthy Nuclei (%): 76% and 77%
  Population Hoechst High Intensity Objects (%): 0% and 2%
  Population Membrane Permeable-Phenotype (%): 4% and 6%
  Population Mitochondria Different-Phenotype (%): 0% and 1%
  Population Mitotic Cells (%): 11% and 0%
  Population Normal (%): 99% and 97%
  Population Pyknosed Nuclei (%): 10%
  Population Tubulin-Different-Phenotype (%): 3% and 4%
  Total Cell Count: 362 and 165

## O=C(Nc1c[nH]nc1-c1nc2cc(CN3CCOCC3)ccc2[nH]1)NC1CC1 [AT-9283]
[1]
  Population Apoptotic (%): 27.91% and 52.63%
  Population Fragmented Nuclei (%): 2.75% and 2.61%
  Population Healthy Nuclei (%): 85.4% and 84.97%
  Population Hoechst High Intensity Objects (%): 0%
  Population Membrane Permeable-Phenotype (%): 0.65% and 3.85%
  Population Mitochondria Different-Phenotype (%): 0.32% and 9.23%
  Population Mitotic Cells (%): 72.09% and 47.37%
  Population Normal (%): 100%
  Population Pyknosed Nuclei (%): 11.85% and 12.42%
  Population Tubulin-Different-Phenotype (%): 1.29% and 0%
  Total Cell Count: 363 and 153
[2]
  Population Apoptotic (%): 43% and 36.73%
  Population Fragmented Nuclei (%): 6.56% and 13.38%
  Population Healthy Nuclei (%): 60.66% and 52.11%
  Population Hoechst High Intensity Objects (%): 0% and 0.7%
  Population Membrane Permeable-Phenotype (%): 1.62% and 5.41%
  Population Mitochondria Different-Phenotype (%): 0% and 14.86%
  Population Mitotic Cells (%): 57% and 63.27%
  Population Normal (%): 100% and 99.3%
  Population Pyknosed Nuclei (%): 32.79% and 34.51%
  Population Tubulin-Different-Phenotype (%): 2.16% and 2.7%
  Total Cell Count: 305 and 143
[3]
  Population Apoptotic (%): 38.27% and 55.56%
  Population Fragmented Nuclei (%): 5.31% and 3.57%
  Population Healthy Nuclei (%): 73.21% and 75%
  Population Hoechst High Intensity Objects (%): 0%
  Population Membrane Permeable-Phenotype (%): 0.72% and 3.17%
  Population Mitochondria Different-Phenotype (%): 0% and 7.94%
  Population Mitotic Cells (%): 61.73% and 44.44%
  Population Normal (%): 100%
  Population Pyknosed Nuclei (%): 21.49% and 21.43%
  Population Tubulin-Different-Phenotype (%): 1.81% and 0%
  Total Cell Count: 377 and 168
[4]
  Population Apoptotic (%): 50.29% and 58.51%
  Population Fragmented Nuclei (%): 11.38% and 13.89%
  Population Healthy Nuclei (%): 28.28% and 20.83%
  Population Hoechst High Intensity Objects (%): 0.34% and 1.37%
  Population Membrane Permeable-Phenotype (%): 4.88% and 10%
  Population Mitochondria Different-Phenotype (%): 0% and 10%
  Population Mitotic Cells (%): 49.71% and 41.49%
  Population Normal (%): 99.66% and 98.63%
  Population Pyknosed Nuclei (%): 60.34% and 65.28%
  Population Tubulin-Different-Phenotype (%): 10.98% and 3.33%
  Total Cell Count: 291 and 146
[5]
  Population Apoptotic (%): 55.84% and 65.43%
  Population Fragmented Nuclei (%): 5.53% and 3.43%
  Population Healthy Nuclei (%): 57.45% and 50.29%
  Population Hoechst High Intensity Objects (%): 0.24% and 0.57%
  Population Membrane Permeable-Phenotype (%): 4.6% and 11.36%
  Population Mitotic Cells (%): 44.16% and 34.57%
  Population Normal (%): 99.76% and 99.43%
  Population Pyknosed Nuclei (%): 37.02% and 46.29%
  Population Tubulin-Different-Phenotype (%): 11.3% and 13.64%
  Total Cell Count: 417 and 176
[6]
  Population Apoptotic (%): 69.51% and 86%
  Population Fragmented Nuclei (%): 9.83% and 10.61%
  Population Healthy Nuclei (%): 14.58% and 13.64%
  Population Hoechst High Intensity Objects (%): 0.34% and 0%
  Population Membrane Permeable-Phenotype (%): 27.91% and 11.11%
  Population Mitochondria Different-Phenotype (%): 0% and 5.56%
  Population Mitotic Cells (%): 30.49% and 14%
  Population Normal (%): 99.66% and 100%
  Population Pyknosed Nuclei (%): 75.59% and 75.76%
  Population Tubulin-Different-Phenotype (%): 58.14% and 50%
  Total Cell Count: 296 and 132

## Cc1ccccc1C(=O)Nc1ccc(C(=O)N2CCCC(N(C)C)c3ccccc32)cc1.Cl (stereo unspecified)
[1]
  Population Apoptotic (%): 91% and 77%
  Population Fragmented Nuclei (%): 20% and 14%
  Population Healthy Nuclei (%): 70% and 79%
  Population Hoechst High Intensity Objects (%): 1%
  Population Membrane Permeable-Phenotype (%): 5% and 4%
  Population Mitochondria Different-Phenotype (%): 3% and 5%
  Population Mitotic Cells (%): 8% and 22%
  Population Normal (%): 98%
  Population Pyknosed Nuclei (%): 8% and 5%
  Population Tubulin-Different-Phenotype (%): 4% and 1%
  Total Cell Count: 282 and 157
[2]
  Population Apoptotic (%): 59% and 56%
  Population Fragmented Nuclei (%): 18%
  Population Healthy Nuclei (%): 55% and 62%
  Population Hoechst High Intensity Objects (%): 4% and 1%
  Population Membrane Permeable-Phenotype (%): 14% and 15%
  Population Mitochondria Different-Phenotype (%): 11% and 25%
  Population Mitotic Cells (%): 40% and 43%
  Population Normal (%): 95% and 98%
  Population Pyknosed Nuclei (%): 25% and 19%
  Population Tubulin-Different-Phenotype (%): 8% and 15%
  Total Cell Count: 213 and 83
[3]
  Population Apoptotic (%): 88% and 66%
  Population Fragmented Nuclei (%): 18% and 13%
  Population Healthy Nuclei (%): 70% and 77%
  Population Hoechst High Intensity Objects (%): 0% and 1%
  Population Membrane Permeable-Phenotype (%): 6% and 5%
  Population Mitochondria Different-Phenotype (%): 3% and 4%
  Population Mitotic Cells (%): 11% and 33%
  Population Normal (%): 99% and 98%
  Population Pyknosed Nuclei (%): 10% and 9%
  Population Tubulin-Different-Phenotype (%): 4% and 3%
  Total Cell Count: 333 and 192
[4]
  Population Apoptotic (%): 71% and 46%
  Population Fragmented Nuclei (%): 16% and 27%
  Population Healthy Nuclei (%): 51% and 53%
  Population Hoechst High Intensity Objects (%): 4% and 5%
  Population Membrane Permeable-Phenotype (%): 16% and 18%
  Population Mitochondria Different-Phenotype (%): 14% and 18%
  Population Mitotic Cells (%): 28% and 53%
  Population Normal (%): 95% and 94%
  Population Pyknosed Nuclei (%): 31% and 18%
  Population Tubulin-Different-Phenotype (%): 6% and 18%
  Total Cell Count: 211 and 73
[5]
  Population Apoptotic (%): 85% and 83%
  Population Fragmented Nuclei (%): 14% and 15%
  Population Healthy Nuclei (%): 71% and 72%
  Population Hoechst High Intensity Objects (%): 1%
  Population Membrane Permeable-Phenotype (%): 5% and 7%
  Population Mitochondria Different-Phenotype (%): 3% and 5%
  Population Mitotic Cells (%): 14% and 16%
  Population Normal (%): 98%
  Population Pyknosed Nuclei (%): 13% and 12%
  Population Tubulin-Different-Phenotype (%): 3% and 4%
  Total Cell Count: 414 and 248
[6]
  Population Apoptotic (%): 71% and 84%
  Population Fragmented Nuclei (%): 28%
  Population Healthy Nuclei (%): 43% and 42%
  Population Hoechst High Intensity Objects (%): 8%
  Population Membrane Permeable-Phenotype (%): 17% and 11%
  Population Mitotic Cells (%): 28% and 16%
  Population Normal (%): 91%
  Population Pyknosed Nuclei (%): 28% and 29%
  Population Tubulin-Different-Phenotype (%): 7% and 13%
  Total Cell Count: 206 and 93
